Experiments:
[1] = Binding affinity to human CD4 signal peptide expressed in CHO cells assessed as down-modulation of YFP-fused CD4 expression after 24 hrs by flow cytometric analysis; format: cell-based
In short: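 CHO cells stably expressing human CD4 fused C-terminally to YFP, treated 24 h at 37 °C with 1:5 serial dilutions. Washed, fixed in 1% formaldehyde, flow cytometry with 488 nm excitation and YFP in FL-1. YFP median fluorescence as % of untreated cells after subtracting non-transfected background. IC50 = 50% decrease; mean ± SD, n ≥ 3.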

[2] = system: Human immunodeficiency virus 1; experiment: Antiviral activity against CXCR4 using HIV-1 NL4.3 infected in human MT4 cells assessed as reduction of viral replication preincubated for 15 mins with cells followed by viral infection measured after 4 days by MTS/PES method; format: functional, organism-based; settings: Human immunodeficiency virus 1, NL4.3, MT4
In short: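 MT-4 T cells at 3.75×10⁵ cells/mL in RPMI 1640 with 10% FBS and 2 mM L-glutamine, exposed to compounds for 15 min, then infected with HIV-1 NL4.3 (30 pg/well) at 37 °C. After 4 days, viability by MTS/PES absorbance at 490 and 700 nm, used to derive IC50 for viral replication. Mean ± SD, n = 2 or 3.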

MT4 = experiment: Cytotoxicity against human MT4 cells after 48 hrs by MTS/PES method; format: cell-based; settings: mt4, 48 h
In short: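 MT-4 cells at 10⁴ per well in DMEM with 10% FBS and 10 mM HEPES, incubated with compounds 48 h at 37 °C. Viability by MTS/PES; CC50 taken as the concentration reducing viability by 50%.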

CHO = experiment: Binding affinity to human CD4 signal peptide expressed in CHO cells assessed as down-modulation of YFP-fused CD4 expression at 50 uM after 24 hrs by flow cytometric analysis; format: cell-based
In short: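 Stably CD4-YFP-expressing CHO cells, 24 h at 37 °C, 50 μM as the highest concentration tested. Washed, fixed in 1% formaldehyde, YFP read by flow cytometry (488 nm, FL-1). Median fluorescence versus untreated cells, background of non-transfected cells subtracted. Given as % CD4 down-modulation at 50 μM.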

| SMILES | IC50 [1] [µM] | pIC50 [1] | IC50 [2] [µM] | CC50 (MT4) [µM] | Activity (CHO) [%] |
| --- | --- | --- | --- | --- | --- |
| C=C1CN(S(=O)(=O)c2ccc(C)cc2)CCCN(CC2CCCCC2)CCCN(S(=O)(=O)c2ccc(OCCCN)cc2)C1 | > 50 | – | – | 11.6 | – |
| C=C1CN(S(=O)(=O)c2ccc(C)cc2)CCCN(Cc2ccccc2)CCCN(S(=O)(=O)c2ccc(N)cc2)C1.Cl | 2.42 | 5.62 | 7.72 | 63.4 | – |
| C=C1CN(S(=O)(=O)c2ccc(C)cc2)CCCN(Cc2ccccc2)CCCN(S(=O)(=O)c2cccc([N+](=O)[O-])c2)C1.Cl | 2.02 | 5.69 | > 50 | > 150 | – |
| C=C1CN(C(=O)c2ccc([N+](=O)[O-])cc2)CCCN(Cc2ccccc2)CCCN(S(=O)(=O)c2ccc(C)cc2)C1 | > 50 | – | > 50 | > 150 | 39 |
| C=C1CN(C(=O)c2ccccc2)CCCN(Cc2ccccc2)CCCN(S(=O)(=O)c2ccc(C)cc2)C1 | 7.32 | – | > 10 | 15.8 | – |
| C=C1CN(C(=O)c2ccc(N)cc2)CCCN(Cc2ccccc2)CCCN(S(=O)(=O)c2ccc(C)cc2)C1 | > 50 | – | > 10 | 13.7 | – |
| C=C1CN(S(=O)(=O)c2ccc(C)cc2)CCCN(Cc2ccccc2)CCCN(S(=O)(=O)c2ccc(C)cc2)C1 | – | 6.4 | – | – | – |
| C=C1CN(S(=O)(=O)c2ccccc2)CCCN(Cc2ccccc2)CCCN(S(=O)(=O)c2ccc(C)cc2)C1.Cl | 1.46 | 5.84 | > 50 | > 150 | – |
| C=C1CN(C(=O)c2ccc(OC)cc2)CCCN(Cc2ccccc2)CCCN(S(=O)(=O)c2ccc(C)cc2)C1 | 4.22 | – | 3.86 | 23.6 | – |
| C=C1CN(S(=O)(=O)c2ccc(C)cc2)CCCN(Cc2ccccc2)CCCN(S(=O)(=O)c2ccccc2N)C1.Cl | 2.12 | 5.66 | 6.93 | 70.3 | – |
| C=C1CN(S(=O)(=O)c2ccc(C)cc2)CCCN(Cc2ccccc2)CCCN(S(=O)(=O)c2ccc(O)cc2)C1.Cl | 3.58 | 5.45 | 2.84 | 13.6 | – |
| C=C1CN(C(=O)c2ccc(C)cc2)CCCN(Cc2ccccc2)CCCN(S(=O)(=O)c2ccc(C)cc2)C1 | 3.78 | – | 3.95 | 19.9 | – |
| C=C1CN(S(=O)(=O)c2ccc(C)cc2)CCCN(Cc2ccccc2)CCCN(S(=O)(=O)c2ccc(OC(=S)N(C)C)cc2)C1.Cl | 6.28 | 5.2 | > 50 | 106 | – |
| C=C1CNCCCN(Cc2ccccc2)CCCN(S(=O)(=O)c2ccc(C)cc2)C1 | > 50 | – | – | > 150 | 20 |
| C=C1CN(S(=O)(=O)c2ccc(C)cc2)CCCN(Cc2ccccc2)CCCN(S(=O)(=O)c2ccc([N+](=O)[O-])cc2)C1.Cl | 5.25 | 5.28 | 35.9 | > 150 | – |
| C=C1CN(S(=O)(=O)c2ccc(C)cc2)CCCN(Cc2ccccc2)CCCN(S(=O)(=O)c2ccn(C)c2)C1.Cl | 3.17 | 5.5 | > 50 | > 150 | – |
| C=C1CN(S(=O)(=O)c2ccc(C)cc2)CCCN(Cc2ccccc2)CCCN(S(=O)(=O)N(C)C)C1 | 1.58 | – | 12.8 | > 150 | – |

Now from value to compound, other results behind:

| IC50 [1] [µM] | pIC50 [1] | SMILES | IC50 [2] [µM] | CC50 (MT4) [µM] | Activity (CHO) [%] |
| --- | --- | --- | --- | --- | --- |
| 0.31 | 6.51 | C=C1CN(S(=O)(=O)c2ccc(C)cc2)CCCN(Cc2ccccc2)CCCN(S(=O)(=O)c2ccc(OC)c(OC)c2)C1.Cl | 0.86 | > 150 | – |
| 0.29 | 6.54 | C=C1CN(S(=O)(=O)c2ccc(C)cc2)CCCN(Cc2ccccc2)CCCN(S(=O)(=O)c2ccc(OC)cc2)C1.Cl | 0.55 | > 150 | – |
| 0.063 | – | C=C1CN(S(=O)(=O)c2ccc(C)cc2)CCCN(CC2CCCCC2)CCCN(S(=O)(=O)c2ccc(N(C)C)cc2)C1 | 0.18 | 44 | – |
| 1.06 | 5.97 | C=C1CN(S(=O)(=O)c2ccc(C)cc2)CCCN(Cc2ccccc2)CCCN(S(=O)(=O)c2ccc3c(c2)OCO3)C1.Cl | 14.2 | > 150 | – |
| 1.08 | 5.97 | C=C1CN(S(=O)(=O)c2ccc(C)cc2)CCCN(Cc2ccccc2)CCCN(S(=O)(=O)N2CCOCC2)C1.Cl | 8.99 | > 150 | – |
| 0.18 | – | C=C1CN(S(=O)(=O)c2ccc(C)cc2)CCCN(CC2CCCCC2)CCCN(S(=O)(=O)c2ccc(-n3cccc3)cc2)C1 | 1.25 | 48 | – |
| 1.1 | – | C=C1CN(S(=O)(=O)c2ccc(C)cc2)CCCN(CC2CCCCC2)CCCN(S(=O)(=O)c2ccc(OCCCC)cc2)C1 | 1.95 | 13.2 | – |
| 0.92 | 6.04 | C=C1CN(S(=O)(=O)c2ccc(C)cc2)CCCN(Cc2ccccc2)CCCN(S(=O)(=O)c2ccc(F)cc2)C1.Cl | 4.66 | > 150 | – |
| 0.7 | 6.15 | C=C1CN(S(=O)(=O)c2ccc(C)cc2)CCCN(Cc2ccccc2)CCCN(S(=O)(=O)c2ccccc2[N+](=O)[O-])C1.Cl | 27.7 | > 150 | – |
| 0.13 | – | C=C1CN(S(=O)(=O)c2ccc(C)cc2)CCCN(CC2CCCCC2)CCCN(S(=O)(=O)c2ccc(N3CCOCC3)cc2)C1 | 0.36 | > 150 | – |
| 0.79 | 6.1 | C=C1CN(S(=O)(=O)c2ccc(C)cc2)CCCN(Cc2ccccc2)CCCN(S(=O)(=O)c2cccc(N(C)C)c2)C1.Cl | > 50 | > 150 | – |
| 0.17 | 6.77 | C=C1CN(S(=O)(=O)c2ccc(C)cc2)CCCN(Cc2ccccc2)CCCN(S(=O)(=O)c2ccc(N(C)C)cc2)C1.Cl | 0.62 | > 150 | – |
| 1.14 | – | C=C1CN(S(=O)(=O)c2ccc(C)cc2)CCCN(CC2CCCCC2)CCCN(S(=O)(=O)c2ccc(O)cc2)C1 | – | > 150 | – |
| 0.75 | – | C=C1CN(S(=O)(=O)c2ccc(C)cc2)CCCN(CC2CCCCC2)CCCN(S(=O)(=O)c2ccc(OCCCN3C(=O)c4ccccc4C3=O)cc2)C1 | – | 32.2 | – |
| 0.46 | 6.34 | C#CCOc1ccc(S(=O)(=O)N2CCCN(Cc3ccccc3)CCCN(S(=O)(=O)c3ccc(C)cc3)CC(=C)C2)cc1.Cl | 0.55 | > 150 | – |
| 1.2 | 5.92 | C=C1CN(S(=O)(=O)c2ccc(C)cc2)CCCN(Cc2ccccc2)CCCN(S(=O)(=O)c2ccc(OC(F)(F)F)cc2)C1.Cl | 3.26 | > 150 | – |
| 0.15 | – | C=C1CN(S(=O)(=O)c2ccc(C)cc2)CCCN(CC2CCCCC2)CCCN(S(=O)(=O)c2ccc(OC)cc2)C1 | 0.49 | 99 | – |
| 0.23 | 6.64 | C=C1CN(S(=O)(=O)c2ccc(C)cc2)CCCN(Cc2ccccc2)CCCN(S(=O)(=O)c2ccc(SC)cc2)C1.Cl | 1.44 | > 150 | – |
| 1 | – | C=C1CN(S(=O)(=O)c2ccc(C)cc2)CCCN(CC2CCCCC2)CCCN(S(=O)(=O)c2ccc(N)cc2)C1 | > 10 | 10.6 | – |
| 1.35 | 5.87 | C=C1CN(S(=O)(=O)c2ccc(C)cc2)CCCN(Cc2ccccc2)CCCN(S(=O)(=O)c2ccc(OC)cc2OC)C1.Cl | 7 | > 150 | – |
| 0.19 | – | C=C1CN(S(=O)(=O)c2ccc(C)cc2)CCCN(CC2CCCCC2)CCCN(S(=O)(=O)c2ccc(OCC)cc2)C1 | 0.62 | 19.6 | – |
| 1.02 | 5.99 | C=C1CN(S(=O)(=O)c2ccc(C)cc2)CCCN(Cc2ccccc2)CCCN(S(=O)(=O)c2cccc(N)c2)C1.Cl | 6.22 | > 150 | – |
| 0.55 | 6.26 | C=C1CN(S(=O)(=O)c2ccc(C)cc2)CCCN(Cc2ccccc2)CCCN(S(=O)(=O)c2ccc3ccccc3c2)C1.Cl | 1.35 | > 150 | – |

Reference: ChEMBL document CHEMBL3792300, “Tuning Side Arm Electronics in Unsymmetrical Cyclotriazadisulfonamide (CADA) Endoplasmic Reticulum (ER) Translocation Inhibitors to Improve their Human Cluster of Differentiation 4 (CD4) Receptor Down-Modulating Potencies” (J Med Chem, 2016)
